The values below come from ChEMBL document CHEMBL4004865, “Synthesis, SAR and molecular docking study of novel non-β-lactam inhibitors of TEM type β-lactamase” (Bioorg Med Chem Lett, 2017).

The test system of experiment [1] is Escherichia coli. The experiment can be described thus: Inhibition of Escherichia coli beta-lactamase TEM-171 assessed as initial hydrolysis rate of substrate CENTA at 100 uM by UV spectrophotometric method (reference value: 0.74 +/- 0.11 uM/s). The gist of the method: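 TEM-171 β-lactamase at 10 nM. Substrate and each inhibitor were tested at one fixed concentration. The initial rate V0 of substrate hydrolysis was recorded. The relative activity decrease (%) was calculated from V0 with inhibitor versus V0 of the enzyme-only control.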

For experiment [2], the system named is Escherichia coli. The experiment can be described thus: Inhibition of Escherichia coli beta-lactamase TEM-171 using CENTA as substrate at 100 uM by UV spectrophotometric method relative to control. The gist of the method:
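Substrate and each inhibitor were tested at one fixed concentration. The initial rate V0 of substrate hydrolysis was recorded. The relative activity decrease (%) was calculated from V0 with inhibitor versus V0 of the enzyme-only control.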

For `O=C(O)CCC(=O)Nc1ccc(Oc2ccc(Cl)cc2Cl)cc1`, the V0 in the experiment on Escherichia coli [1] amounted to 0.46 µM/s. In addition, in the experiment with Escherichia coli [2], the inhibition amounted to 38%. In the case of `O=C(O)CCCC(=O)Nc1ccc(Oc2ccccc2)cc1`, the V0 in the experiment on Escherichia coli [1] stood at 0.73 µM/s. Also, in the experiment on Escherichia coli [2], the inhibition turned out to be 1.4%. The like results for `O=C(O)CCC(=O)Nc1ccc(Oc2ccc(Br)cc2)cc1` were, in that order, 0.53 µM/s and 28%. On the same counts, the results for `O=C(O)CCCC(=O)Nc1ccc(Oc2ccc(Cl)cc2Cl)cc1` are 0.51 µM/s and 31%. The like results for `O=C(O)CCC(=O)Nc1ccc(Oc2ccc(Cl)cc2)cc1` were, in that order, 0.7 µM/s and 5.4%.

For the molecule `O=C(O)CCCC(=O)Nc1ccc(Oc2ccc(Br)cc2)cc1`, the V0 in the experiment with Escherichia coli [1] is 0.53 µM/s.

Take `O=C(O)C(=O)Nc1ccc(Oc2ccc(Cl)cc2Cl)cc1`: the V0 in the experiment on Escherichia coli [1] amounted to 0.51 µM/s. In the experiment with Escherichia coli [2], the inhibition stood at 31%. For `O=C(O)CCCC(=O)Nc1ccc(Oc2ccc(Cl)cc2)cc1`, in the experiment with Escherichia coli [1], the V0 was 0.73 µM/s. In addition, the inhibition with Escherichia coli [2] turned out to be 1.4%. The like results for `O=C(O)c1ccc(NC(=S)Nc2ccc(Oc3ccc(Cl)cc3Cl)cc2)cc1` were, in that order, 0.37 µM/s and 50%. On the same counts, the results for `O=C(O)c1ccc(NC(=S)Nc2ccc(Oc3ccc(Cl)cc3)cc2)cc1` are 0.53 µM/s and 28.4%. In the case of `O=C(O)CCC(=O)Nc1ccc(Oc2ccccc2)cc1`, in the experiment with Escherichia coli [1], the V0 was 0.73 µM/s. In the experiment with Escherichia coli [2], the inhibition is 1.4%.

As to `O=C(O)c1ccc(NC(=S)Nc2ccc(Oc3ccccc3)cc2)cc1`, the V0 in the experiment with Escherichia coli [1] is 0.59 µM/s. The molecule further had an inhibition with Escherichia coli [2] of 20.3%.

Broadly, the inhibition is the share of the control response that was lost under treatment. Low readings indicate a response near the control, high ones a response far below the control.
